Measurements taken from paper PMC3944097 (ACS chemical biology, 2013).

Experiments:
[1] = LC/MS identification of parent probe, Met1 and Met2 in tumor, plasma and liver; format: in vivo, mice; details: 60 min after probe injection; for species detected in liver: liver homogenate; for species detected in liver / parent probe in plasma: LC/MS; for species detected in SCC-7 tumor: tumor homogenate, high sensitivity LC/MS
Method in brief: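 Female athymic nude mice bore subcutaneous SCC-7 tumours (~300 mm3) and received probe intravenously via the tail vein. At 60 min, plasma, tumour and liver were collected. Tissues were weighed, stored in liquid nitrogen and homogenised in H2O/acetonitrile 50/50 containing 10% HCOOH. After pellet removal, extracts were lyophilised and redissolved in the same solvent. High-sensitivity LC–MS then screened for parent probe, Met1 and Met2.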

MMP-13 = MMP-13 (Homo sapiens, UniProt P45452); assay: LC/MS analysis of probe fragmentation on incubation with MMP-13; format: biochemical; details: for metabolites found after incubation with MMP-13: 2 h incubation with MMP-13, LC/MS
Method in brief: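 Test compound (1 μM) incubated with MMP-13 catalytic domain (40 nM) at 37 °C in 50 mM Tris, 10 mM CaCl2, 150 mM NaCl, 0.05% Brij35, pH 7.8. Aliquots were taken every 10 min to 60 min, then every 20 min to 120 min. Each was quenched with an equal volume of acetonitrile containing 10% HCOOH. Fragments were identified by UPLC–Q-Tof LC–MS.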

[2] = format: in vivo, mice; details: for half-life: mouse, iv
Method in brief: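 Female athymic nude mice bore SCC-7 tumours, grown from 1 × 10^6 cells injected subcutaneously into the right front flank and used at ~300 mm3. Probe was given intravenously via the tail vein. Blood was sampled at 1, 5, 15, 30, 45 and 60 min. Intact probe and the Met1/Met2 fragments were measured by HPLC–QTRAP LC–MS using a single MRM transition, with triplicate injections.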

different MMPs = assay: Specificity and selectivity of probes to MMP enzymes; format: biochemical; details: fluorescence activation by MMP enzymes (Figure 2a)
[3] = system: catalytic domain of MMP-13; assay: reaction buffer; details: 37 °C, up to 120 min

| cleaved bond [3] | Compound | species detected in liver [1] | parent probe in plasma [1] | species detected in SCC-7 tumor [1] | metabolites found after incubation with MMP-13 (MMP-13) | Met1/Met2 ratio in blood ([2]; mice, i.v., blood samples at 1, 5, 15, 30, 45 and 60 min p.i., LC/MS) | half-life ([2]; blood) | enzyme specificity and selectivity over different MMPs (different MMPs) | intact probe in blood samples at 45 min after injection ([2]; mice, i.v., blood, LC/MS) | further cleavage of metabolite by MMP-13 (MMP-13; incubation with MMP-13, LC/MS, late time points) |
| --- | --- | --- | --- | --- | --- | --- | --- | --- | --- | --- |
|  | CCN(CC)c1ccc2nc3ccc(N=Nc4ccc(N(C)CCCC(=O)NCCCC[C@@H](NC(=O)CNC(=O)[C@H](CCCNC(=N)N)NC(=O)[C@@H](NC(=O)CNC(=O)[C@H](CC(C)C)NC(=O)[C@@H]5CCCN5C(=O)CNC(=O)CCCCC[N+]5=C(C=CC=CC=C6N(CC)c7ccc8c(S(=O)(=O)[O-])cc(S(=O)(=O)O)cc8c7C6(C)C)C(C)(C)c6c5ccc5c(S(=O)(=O)[O-])cc(S(=O)(=O)O)cc65)C(C)C)C(=O)NCC(=O)NCC(=O)NCCOCCOCCOCCOCCOCCOCCOCCOCCOCCOCCOCCO)cc4)cc3[n+](-c3ccccc3)c2c1 [D-MMP-P12] | only Met2 fragment could be detected | still detectable after 1 h | parent D-MMP-P12 probe, Met1 and Met2 were all detectable | only the MMP specific metabolite Met1 but not Met2 was found | much higher than that of L-MMP-P12 at all the time points examined | 29.8 ± 0.45 min | very similar enzyme specificity and selectivity with L-MMP-P12 |  |  |
|  | CCN(CC)c1ccc2nc3ccc(N=Nc4ccc(N(C)CCCC(=O)NCCCC[C@H](NC(=O)CNC(=O)[C@H](CCCNC(=N)N)NC(=O)[C@@H](NC(=O)CNC(=O)[C@H](CC(C)C)NC(=O)[C@@H]5CCCN5C(=O)CNC(=O)CCCCC[N+]5=C(C=CC=CC=C6N(CC)c7ccc8c(S(=O)(=O)[O-])cc(S(=O)(=O)O)cc8c7C6(C)C)C(C)(C)c6c5ccc5c(S(=O)(=O)[O-])cc(S(=O)(=O)O)cc65)C(C)C)C(=O)NCC(=O)NCC(=O)NCCOCCOCCOCCOCCOCCOCCOCCOCCOCCOCCOCCO)cc4)cc3[n+](-c3ccccc3)c2c1 [L-MMP-P12] | only Met2 fragment could be detected | very little L-MMP-P12 was found | only Met2 was detected while no parent probe or Met1 was found | two major fragments |  | 7.81 ± 0.25 min |  | almost no intact L-MMP-P12 can be detected |  |
|  | Cy5.5-GPLGVR [Met2] |  |  |  |  |  |  |  |  | can be further cut by MMP-13 to form Met1 |
| Gly4-Val5, major | GPLGVRGKGG |  |  |  |  |  |  |  |  |  |
